Measured values as given in ChEMBL document CHEMBL1152770, “Inhibitors of hepatitis C virus polymerase: synthesis and biological characterization of unsymmetrical dialkyl-hydroxynaphthalenoyl-benzothiadiazines” (J Med Chem, 2009).

Legend:
Type in all cases: ADME, organism-based
Parameters in all cases: dose 5 mg/kg, route oral
[1] = Ratio of drug level in liver to plasma in rat at 5 mg/kg, po after 12 hrs
How it was run: (§1)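 Rats dosed orally at 5 mg/kg, four groups, sacrificed at 6 and 12 h. Plasma and liver homogenate extracted by acetonitrile protein precipitation with internal standard and quantified by LC-MS (negative-ion MRM). Liver/plasma ratio taken from the two concentrations.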

[2] = Plasma concentration in rat at 5 mg/kg, po after 12 hrs
How it was run: (§2)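 Vehicle DMSO:PEG400 (10:90, v/v). Dosing at 5 mg/kg in rat and monkey; dog 5 mg/kg or 2.5 mg/kg. Protein precipitation with acetonitrile, then LC-MS/MS in negative-ion MRM (m/z 516.2→437.0) against spiked standards with internal standard.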

[3] = Ratio of drug level in liver to plasma in rat at 5 mg/kg, po after 6 hrs; how it was run: as §1
[4] = Drug level in rat liver at 5 mg/kg, po after 6 hrs; details: read-out: Drug uptake; how it was run: as §1
[5] = Plasma concentration in rat at 5 mg/kg, po after 6 hrs; how it was run: as §2
[6] = Drug level in rat liver at 5 mg/kg, po after 12 hrs; details: read-out: Drug uptake; how it was run: as §1

## CC(C)(C)CC[C@@]1(C)C(=O)C(C2=NS(=O)(=O)c3cc(NS(C)(=O)=O)ccc3N2)=C(O)c2ccccc21
[1]
  Kp at 12 h: 20
[2]
  concentration at 12 h: 320 nM
[3]
  Kp at 6 h: 17
[4]
  concentration at 6 h: 21800 ng/g
[5]
  concentration at 6 h: 2240 nM
[6]
  concentration at 12 h: 4190 ng/g
